The source of these data is ChEMBL document CHEMBL1821655, “Identification of SQ609 as a lead compound from a library of dipiperidines” (Bioorg Med Chem Lett, 2011).

Data set [1] concerns Mycobacterium tuberculosis. The data set is described as follows: Antimycobacterial activity against Mycobacterium tuberculosis H37Rv ATCC 25618 after 10 to 14 days by microplate alamar blue assay. Format: functional. A general note: Resazurin is reduced to fluorescent resorufin, in cell work by metabolically active cells.
Data set [2] has as its system Mycobacterium tuberculosis. Description: Antimycobacterial activity against Mycobacterium tuberculosis pSMT1 infected in mouse J774A.1 ATCC TIB-67 cells assessed as viable bacterial count at 0.125 ug/ml for 4 days followed by 3 days incubation in drug-free medium by luciferase reporter gene assay. Format: functional. Put shortly:
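Mtb-infected J774A.1 mouse macrophages exposed to drug for 4 days, then medium replaced with drug-free medium and cultures incubated 3 more days. Triplicate wells lysed on day 0 and day 7 and viable bacteria measured as relative light units. Isoniazid control at 0.125 μg/ml.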
On the technique in general: Reporter assays use an easily measured gene product as a stand-in for the process of interest.

For data set [3], the system named is Mycobacterium tuberculosis. The data set is described as follows: Antimycobacterial activity against recombinant strain Mycobacterium tuberculosis Rv0341 by firefly luciferase reporter gene assay. Format: functional, organism-based. An outline of the steps:
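Recombinant Mtb carrying a promoter fused to firefly luciferase, which is activated and produces light when cell wall biosynthesis is inhibited. High-throughput luminescence read-out.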

In data set [4] the test system is Mycobacterium tuberculosis. The data set is described as follows: Antimycobacterial activity against Mycobacterium tuberculosis H37Rv infected in C3H/HeNCrlBR mouse assessed as prevention of body weight loss at 10 mg/kg, po administered 7 days after infection for 2 weeks measured after 10 to 15 days relative to control. Format: functional, organism-based. The arrangement: dose 10 mg/kg. Put shortly:
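Treatment began 7 days after infection: oral gavage once daily at 10 mg/kg for 2 wk. Body weights tracked from day 0 through day 21 and compared with uninfected mice and infected placebo-treated mice. Mortality was followed after therapy ended.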

In data set [5] the test system is J774.A1. The data set is described as follows: Cytotoxicity against mouse J774A1 cells assessed as cell aggregation at 4 ug/ml. Format: cell-based.
The subject of data set [6] is Mycobacterium tuberculosis. Description: Antimycobacterial activity against Mycobacterium tuberculosis pSMT1 infected in mouse J774A.1 ATCC TIB-67 cells assessed as viable bacterial count at 4 ug/ml for 4 days followed by 3 days incubation in drug-free medium by luciferase reporter gene assay. Format: functional.
In data set [7] the test system is Mycobacterium tuberculosis. The data set is described as follows: Antimycobacterial activity against Mycobacterium tuberculosis pSMT1 infected in mouse J774A.1 ATCC TIB-67 cells assessed as inhibition of intracellular bacterial growth at MIC for 4 days followed by 3 days incubation in drug-free medium by luciferase reporter gene assay. Format: functional.

The structures appear in SMILES notation. In brackets after ≈: the same amount, converted by molar mass. Activity calls are given as the source filed them. The calls are words filed in the database; no cut-off is given here.

In data set [1], `c1ccc(CC2CCN(CC3CCN(CC45CC6CC(CC(C6)C4)C5)CC3)CC2)cc1` yielded an MIC of 10 µg/mL (≈ 23.8 µM).

Turning to `NNC(=O)c1ccncc1` [ISONIAZID], the Activity in data set [2] is 4 RLU.

Consider `CC(C)=CCC/C(C)=C/CN1CCC(CN2CCC(Cc3ccccc3)CC2)CC1`, for which the lowest concentration to inhibit growth in data set [1] (MIC) was 20 µg/mL (≈ 48.9 µM).

Consider `OC1CCN(CC2CCN(CC(c3ccccc3)c3ccccc3)CC2)CC1`, for which the outcome in data set [3], in data set [1] and in data set [4] was Active. Further, the MIC in data set [1] was determined as 4 µg/mL (≈ 10.6 µM). The Activity entry in data set [5] is “Toxic”.

In the case of `OC1CCN(CC2CCN(CCOc3ccccc3)CC2)CC1`, in data set [1], the lowest concentration to inhibit growth (MIC) was 8 µg/mL (≈ 25.1 µM).

Compound `OCC1CCCN(CC2CCN(CC(c3ccccc3)c3ccccc3)CC2)C1` (stereo not drawn) registered a minimal inhibitory concentration (MIC) in data set [1] of 40 µg/mL (≈ 102 µM).

For the compound `OC1CCN(CC2CCN(CC34CC5CC(CC(C5)C3)C4)CC2)CC1`, the outcome in data set [3], in data set [1] and in data set [4] was Active. In data set [1], this compound yielded an MIC of 4 µg/mL (≈ 11.5 µM). Also, the Activity in data set [6] was 354 RLU. In addition, the “inhibition (INH)” value in data set [7] is recorded as above 90%.

Regarding `CCC(CN1CCC(CN2CCC(O)CC2)CC1)c1ccccc1` (stereo not drawn), the minimal inhibitory concentration (MIC) in data set [1] was determined as 8 µg/mL (≈ 24.2 µM).

As for `c1ccc(CC2CCN(CC3CCN(CC(c4ccccc4)c4ccccc4)CC3)CC2)cc1`, the lowest concentration to inhibit growth in data set [1] (MIC) was 11 µg/mL (≈ 24.3 µM).

For the compound `c1ccc(CC2CCN(CC3CCN(CCC45CC6CC(CC(C6)C4)C5)CC3)CC2)cc1`, the minimum inhibitory concentration (MIC) in data set [1] is 5 µg/mL (≈ 11.5 µM).

`OC1CCN(CC2CCN(CC3CCCCCC3)CC2)CC1` registered a minimal inhibitory concentration (MIC) in data set [1] of 14 µg/mL (≈ 45.4 µM).

As to `OC1CCN(CC2CCN(CCC34CC5CC(CC(C5)C3)C4)CC2)CC1`, in data set [1], inhibition of growth (MIC) required 15 µg/mL (≈ 41.6 µM).

Regarding `OC1CCN(CC2CCN(C3C4CC5CC(C4)CC3C5)CC2)CC1` (stereo not drawn), the outcome in data set [3] and in data set [1] was Active.

As usually defined, the MIC is the lowest concentration found to suppress growth. A low value points to greater potency.
